Experimental data: ChEMBL document CHEMBL1149148, “Synthesis and structure-activity relationships of novel 7-substituted 1,4-dihydro-4-oxo-1-(2-thiazolyl)-1,8-naphthyridine-3-carboxylic acids as antitumor agents. Part 2” (J Med Chem, 2004)
In brackets after ≈: the same amount, converted by molar mass.

Tests used:
[1] = system: P388; experiment: Cytotoxic activity against murine P388 leukemia cells; type: functional, cell-based; details: Mus musculus
[2] = system: Mus musculus; experiment: Ratio of median survival time of treated mice (T) to that of median survival time of controls (C) in mice infected with p388 cells (in vivo) at a dose of 50 mg/kg; type: functional
Outline: (§1)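 BDF1 mice implanted ip with 0.1 mL diluted ascites fluid carrying 10⁶ P388 leukemia cells. Dosing ip on days 1 and 5 after implantation. Test compounds were suspended in 0.4% CMC, and reference drugs were dissolved and diluted in distilled water. Seven mice per group. T/C (%) = median survival time of treated group / median survival time of control group × 100.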

[3] = system: Mus musculus; experiment: Ratio of median survival time of treated mice (T) to that of median survival time of controls (C) in mice infected with p388 cells (in vivo) at a dose of 3.13 mg/kg; type: functional; outline: as §1
[4] = Solubility at pH 7.2; type: physicochemical; details: buffer
Outline: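 Water solubility measured in pH 7.2 phosphate buffer, reported in mg/mL.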

[5] = system: Mus musculus; experiment: Ratio of median survival time of treated mice (T) to that of median survival time of controls (C) in mice infected with p388 cells (in vivo) at a dose of 12.5 mg/kg; type: functional; outline: as §1
[6] = system: Mus musculus; experiment: Ratio of median survival time of treated mice (T) to that of median survival time of controls (C) in mice infected with p388 cells (in vivo) at a dose of 0.78 mg/kg; type: functional; outline: as §1
[7] = system: Mus musculus; experiment: Ratio of median survival time of treated mice (T) to that of median survival time of controls (C) in mice infected with p388 cells (in vivo) at a dose of 6.25 mg/kg; type: functional; outline: as §1
[8] = system: Mus musculus; experiment: Ratio of median survival time of treated mice (T) to that of median survival time of controls (C) in mice infected with p388 cells (in vivo) at a dose of 1.56 mg/kg; type: functional; outline: as §1
[9] = system: Hs746T; experiment: Cytotoxic activity against human tumor Hs 746.T stomach cells; type: functional, cell-based
Outline: (§2)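 Hs746T and PANC-1 cells kept in Dulbecco's modified Eagle's medium with 10% FBS. Seeded at (1-2) × 10⁴ cells/mL, 24 h preincubation, then graded compound concentrations for 72 h at 37 °C in 5% CO₂. MTT (5 mg/mL solution) added for 4 h, formazan taken up in DMSO, read at 570/690 nm. IC50 is 50% absorbance reduction relative to control. At least two independent experiments averaged.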

[10] = system: SCaBER; experiment: Cytotoxic activity against human tumor SCaBER bladder cells; type: functional, cell-based
Outline: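 SCaBER cells maintained in EMEM with 10% FBS and nonessential amino acids. Seeded at (1-2) × 10⁴ cells/mL, 24 h preincubation, then 72 h compound exposure at various concentrations at 37 °C in 5% CO₂. MTT (5 mg/mL) for 4 h, then DMSO, read at 570/690 nm. IC50 is 50% absorbance drop vs control. At least two independent experiments averaged.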

[11] = system: SK-OV-3; experiment: Cytotoxic activity against human tumor SK-OV-3 ovary cells; type: functional, cell-based; details: SK-OV-3, Female gonad
Outline: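 SKOV3 cells grown in RPMI 1640 with 10% heat-inactivated FBS. Cells at (1-2) × 10⁴ cells/mL, preincubated 24 h, treated with graded concentrations for 72 h at 37 °C in 5% CO₂. MTT readout (5 mg/mL, 4 h), formazan in DMSO, absorbance 570 nm/690 nm. IC50 is the concentration for 50% absorbance reduction vs control. Mean of at least two independent experiments.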

[12] = system: SBC-3; experiment: Cytotoxic activity against human tumor SBC-3 lung cells; type: functional, cell-based
Outline: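 SBC-3 cells cultured in RPMI 1640 plus 10% FBS. Plated at (1-2) × 10⁴ cells/mL, preincubated 24 h, then compound at various concentrations for 72 h at 37 °C in 5% CO₂. MTT solution (5 mg/mL) for 4 h, DMSO solubilization, absorbance 570 nm with 690 nm reference. IC50 is the dose halving absorbance vs control. Mean of at least two independent runs.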

[13] = system: HL-60; experiment: Cytotoxic activity against human tumor HL-60 leukemia cells; type: functional, cell-based
Outline: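 HL-60 cells grown in RPMI 1640 with 20% FBS. Seeded at (1-2) × 10⁴ cells/mL, preincubated 24 h, then exposed to a range of compound concentrations for 72 h at 37 °C in 5% CO₂. Read by MTT (5 mg/mL solution, 4 h), formazan dissolved in DMSO, absorbance 570 nm/690 nm. IC50 is the concentration giving 50% absorbance reduction vs control. Mean of at least two independent experiments.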

[14] = system: PANC-1; experiment: Cytotoxic activity against human tumor PANC-1 pancreas cells; type: functional, cell-based; outline: as §2
[15] = system: Mus musculus; experiment: Ratio of median survival time of treated mice (T) to that of median survival time of controls (C) in mice infected with p388 cells (in vivo) at a dose of 25 mg/kg; type: functional; outline: as §1

Cl.Nc1cc2c(=O)c(C(=O)O)cn(-c3nccs3)c2nc1N1CCC(N)C1 (centres undefined)
IC50 [1]: 1.01 µg/mL

C[C@H]1CN(c2ccc3c(=O)c(C(=O)O)cn(-c4nccs4)c3n2)C[C@@H]1N.Cl
T/C [2]: 288%
T/C [3]: 175%
solubility [4]: 17 µg/mL
IC50 [1]: 0.0096 µg/mL
T/C [5]: 200%

COc1cccc2c1C(=O)c1c(O)c3c(c(O)c1C2=O)C[C@@](O)(C(=O)CO)C[C@@H]3O[C@H]1C[C@H](N)[C@H](O)[C@H](C)O1 [DOXORUBICIN]
T/C [6]: 173%
T/C [3]: 235%
T/C [7]: 293%
T/C [8]: 228%

Cl.NC1CCN(c2cc(Cl)c3c(=O)c(C(=O)O)cn(-c4nccs4)c3n2)C1 (centres undefined)
IC50 [1]: 0.049 µg/mL

CC1CC(N)CN1c1ccc2c(=O)c(C(=O)O)cn(-c3nccs3)c2n1.Cl (centres undefined)
IC50 [1]: 0.11 µg/mL

CNC1CN(c2ccc3c(=O)c(C(=O)O)cn(-c4nccs4)c3n2)C1.Cl
IC50 [1]: 0.024 µg/mL

COc1ccccc1N1CCN(c2ccc3c(=O)c(C(=O)O)cn(-c4nccs4)c3n2)CC1.Cl
IC50 [1]: > 1 µg/mL

Cl.NC1CCN(c2cc(C(F)(F)F)c3c(=O)c(C(=O)O)cn(-c4nccs4)c3n2)C1 (centres undefined)
IC50 [1]: 0.098 µg/mL

Cl.O=C(O)c1cn(-c2nccs2)c2nc(N3CCOCC3)ccc2c1=O
IC50 [1]: 0.12 µg/mL

CN[C@H]1CN(c2ccc3c(=O)c(C(=O)O)cn(-c4nccs4)c3n2)C[C@@H]1OC [VOSAROXIN]
IC50 [9]: 0.194 µg/mL (≈ 0.483 µM)
IC50 [10]: 0.121 µg/mL (≈ 0.301 µM)
IC50 [11]: 0.266 µg/mL (≈ 0.663 µM)
IC50 [12]: 0.0319 µg/mL (≈ 0.0795 µM)
IC50 [13]: 0.0498 µg/mL (≈ 0.124 µM)
IC50 [14]: 0.388 µg/mL (≈ 0.967 µM)

CN[C@H]1CN(c2ccc3c(=O)c(C(=O)O)cn(-c4nccs4)c3n2)C[C@H]1OC.Cl
IC50 [1]: 0.02 µg/mL

CN[C@H]1CN(c2ccc3c(=O)c(C(=O)O)cn(-c4nccs4)c3n2)C[C@@H]1C.Cl
T/C [2]: 75%
T/C [3]: 188%
solubility [4]: 6.2 µg/mL
IC50 [1]: 0.012 µg/mL
T/C [5]: 288%

O=C(O)c1cn(-c2nccs2)c2nc(-c3cc[nH]n3)ccc2c1=O
IC50 [1]: 4.34 µg/mL (≈ 12.8 µM)

Cl.O=C(O)c1cn(-c2nccs2)c2nc(N3CCCC3)ccc2c1=O
IC50 [1]: 0.066 µg/mL

C=Cc1ccc2c(=O)c(C(=O)O)cn(-c3nccs3)c2n1
IC50 [1]: > 1 µg/mL

C#Cc1ccc2c(=O)c(C(=O)O)cn(-c3nccs3)c2n1
IC50 [1]: 2.3 µg/mL (≈ 7.74 µM)

CN[C@@H]1CN(c2ccc3c(=O)c(C(=O)O)cn(-c4nccs4)c3n2)[C@H]1C.Cl
IC50 [1]: 0.041 µg/mL

CN[C@H]1CN(c2ccc3c(=O)c(C(=O)O)cn(-c4nccs4)c3n2)C[C@@H]1OC.Cl
T/C [15]: >375%
T/C [6]: 150%
T/C [3]: 225%
solubility [4]: 23700 µg/mL
IC50 [1]: 0.0075 µg/mL
T/C [7]: 275%
T/C [8]: 188%
T/C [5]: >375%

Cl.NC1CCN(c2nc3c(cc2O)c(=O)c(C(=O)O)cn3-c2nccs2)C1 (centres undefined)
IC50 [1]: 4.31 µg/mL

Cl.NC1CCN(c2nc3c(cc2Cl)c(=O)c(C(=O)O)cn3-c2nccs2)C1 (centres undefined)
IC50 [1]: 0.227 µg/mL

Cc1cc(-c2ccc3c(=O)c(C(=O)O)cn(-c4nccs4)c3n2)cc(C)n1
IC50 [1]: 7.37 µg/mL (≈ 19.5 µM)
